# Measurements from ChEMBL document CHEMBL4257549, “Design, synthesis and biological evaluation of benzimidazole-rhodanine conjugates as potent topoisomerase II inhibitors” (Medchemcomm, 2018).
# The source made the active and inactive calls. No cut-off for these calls is given here.
# Species: Homo sapiens
# Assay: Inhibition of human topoisomerase 2-mediated pBR322 DNA relaxation at 50 uM after 30 mins by agarose gel electrophoresis
# Details: not given
# How it was run: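 Relaxation of 200 ng supercoiled pBR322 by 1 U Topo II (TopoGEN) in 20 μL buffer: 50 mM Tris-HCl pH 8.0, 150 mM NaCl, 10 mM MgCl2, 2 mM ATP, 0.5 mM DTT, 30 μg/mL BSA. Incubated 30 min at 37 °C, stopped with sarcosyl/glycerol dye. Products run on 1% agarose in TAE (1.5 h, 75 V), Ged Red stained, UV imaged; etoposide positive control.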
row,inhibition,SMILES
1,Active,O=C(O)CN1C(=O)/C(=C/c2nc3ccccc3n2Cc2ccc(F)cc2F)SC1=S
2,Active,O=C(O)CN1C(=O)/C(=C/c2nc3ccccc3n2Cc2ccccc2)SC1=S

# Species: Homo sapiens
# Assay: Inhibition of human topoisomerase 2-mediated pBR322 DNA relaxation at 10 uM after 30 mins by agarose gel electrophoresis
# Details: not given
row,inhibition,SMILES
1,Active,O=C(O)CN1C(=O)/C(=C/c2nc3ccccc3n2CC(=O)c2ccc(F)cc2)SC1=S
2,Active,COc1cc(Cn2c(/C=C3\SC(=S)N(CC(=O)O)C3=O)nc3ccccc32)cc(OC)c1

# Species: Homo sapiens
# Assay: Inhibition of human topoisomerase 2-mediated pBR322 DNA relaxation at 20 uM after 30 mins by agarose gel electrophoresis
# Details: not given
row,inhibition,SMILES
1,Active,O=C(O)CN1C(=O)/C(=C/c2nc3ccccc3n2Cc2ccc(C(F)(F)F)cc2)SC1=S
2,Active,O=C(O)CN1C(=O)/C(=C/c2nc3ccccc3n2CC(=O)c2ccc(F)cc2)SC1=S
3,Active,COc1cc(Cn2c(/C=C3\SC(=S)N(CC(=O)O)C3=O)nc3ccccc32)cc(OC)c1
4,inactive,COc1ccc(C(=O)Cn2c(/C=C3\SC(=S)N(CC(=O)O)C3=O)nc3ccccc32)cc1
5,inactive,O=C(O)CN1C(=O)/C(=C/c2nc3ccccc3n2Cc2ccc(F)cc2F)SC1=S
6,Active,O=C(O)CN1C(=O)/C(=C/c2nc3ccccc3n2Cc2ccccc2)SC1=S

# Test system: A549
# Assay: Cytotoxicity against human A549 cells after 48 hrs by MTT assay
# Type: functional, cell-based
# Details: A549, 48 h
# How it was run: (§1)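 Cells seeded at 5000 per well, left overnight, then exposed to compound at 0–50 μM for 48 h. MTT (20 μL of 2.5 mg mL−1) added for a further 4 h at 37 °C, formazan dissolved in DMSO, absorbance read at 570 nm. Quadruplicate wells, N > 2 determinations, mean IC50 taken as the concentration reducing cell number to 50%.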
row,SMILES,IC50 [µM]
1,O=C(O)CN1C(=O)/C(=C/c2nc3ccccc3n2Cc2ccc(C(F)(F)F)cc2)SC1=S,25.3
2,O=C(O)CN1C(=O)/C(=C/c2nc3ccccc3n2CC(=O)c2ccc(F)cc2)SC1=S,12.8
3,COc1cc(Cn2c(/C=C3\SC(=S)N(CC(=O)O)C3=O)nc3ccccc32)cc(OC)c1,5.17
4,COc1ccc(C(=O)Cn2c(/C=C3\SC(=S)N(CC(=O)O)C3=O)nc3ccccc32)cc1,5.15
5,O=C(O)CN1C(=O)/C(=C/c2nc3ccccc3n2Cc2ccc(F)cc2F)SC1=S,12.8
6,O=C(O)CN1C(=O)/C(=C/c2nc3ccccc3n2Cc2ccccc2)SC1=S,8.76

# Test system: HeLa
# Assay: Cytotoxicity against human HeLa cells after 48 hrs by MTT assay
# Type: functional, cell-based
# Details: not given
# How it was run: as §1
row,SMILES,IC50 [µM]
1,O=C(O)CN1C(=O)/C(=C/c2nc3ccccc3n2Cc2ccc(C(F)(F)F)cc2)SC1=S,21.4
2,O=C(O)CN1C(=O)/C(=C/c2nc3ccccc3n2CC(=O)c2ccc(F)cc2)SC1=S,14.8
3,COc1cc(Cn2c(/C=C3\SC(=S)N(CC(=O)O)C3=O)nc3ccccc32)cc(OC)c1,17.7
4,COc1ccc(C(=O)Cn2c(/C=C3\SC(=S)N(CC(=O)O)C3=O)nc3ccccc32)cc1,26.7
5,O=C(O)CN1C(=O)/C(=C/c2nc3ccccc3n2Cc2ccc(F)cc2F)SC1=S,26.1
6,O=C(O)CN1C(=O)/C(=C/c2nc3ccccc3n2Cc2ccccc2)SC1=S,22.7

# Test system: Raji
# Assay: Cytotoxicity against human Raji cells after 48 hrs by MTT assay
# Type: functional, cell-based
# Details: not given
# How it was run: as §1
row,SMILES,IC50 [µM]
1,O=C(O)CN1C(=O)/C(=C/c2nc3ccccc3n2Cc2ccc(C(F)(F)F)cc2)SC1=S,18.8
2,O=C(O)CN1C(=O)/C(=C/c2nc3ccccc3n2CC(=O)c2ccc(F)cc2)SC1=S,8.24
3,COc1cc(Cn2c(/C=C3\SC(=S)N(CC(=O)O)C3=O)nc3ccccc32)cc(OC)c1,2.11
4,COc1ccc(C(=O)Cn2c(/C=C3\SC(=S)N(CC(=O)O)C3=O)nc3ccccc32)cc1,6.32
5,O=C(O)CN1C(=O)/C(=C/c2nc3ccccc3n2Cc2ccc(F)cc2F)SC1=S,8.96
6,O=C(O)CN1C(=O)/C(=C/c2nc3ccccc3n2Cc2ccccc2)SC1=S,3.86

# Test system: MDA-MB-231
# Assay: Cytotoxicity against human MDA-MB-231 cells after 48 hrs by MTT assay
# Type: functional, cell-based
# Details: MDA-MB-231, 48 h
# How it was run: as §1
row,SMILES,IC50 [µM]
1,O=C(O)CN1C(=O)/C(=C/c2nc3ccccc3n2Cc2ccc(C(F)(F)F)cc2)SC1=S,12.5
2,O=C(O)CN1C(=O)/C(=C/c2nc3ccccc3n2CC(=O)c2ccc(F)cc2)SC1=S,6.31
3,COc1cc(Cn2c(/C=C3\SC(=S)N(CC(=O)O)C3=O)nc3ccccc32)cc(OC)c1,1.28
4,COc1ccc(C(=O)Cn2c(/C=C3\SC(=S)N(CC(=O)O)C3=O)nc3ccccc32)cc1,12.9
5,O=C(O)CN1C(=O)/C(=C/c2nc3ccccc3n2Cc2ccc(F)cc2F)SC1=S,11.5
6,O=C(O)CN1C(=O)/C(=C/c2nc3ccccc3n2Cc2ccccc2)SC1=S,1.82

# Target: T1, DNA topoisomerase 1 (Homo sapiens) (UniProt P11387)
# T1 sequence (whole entry): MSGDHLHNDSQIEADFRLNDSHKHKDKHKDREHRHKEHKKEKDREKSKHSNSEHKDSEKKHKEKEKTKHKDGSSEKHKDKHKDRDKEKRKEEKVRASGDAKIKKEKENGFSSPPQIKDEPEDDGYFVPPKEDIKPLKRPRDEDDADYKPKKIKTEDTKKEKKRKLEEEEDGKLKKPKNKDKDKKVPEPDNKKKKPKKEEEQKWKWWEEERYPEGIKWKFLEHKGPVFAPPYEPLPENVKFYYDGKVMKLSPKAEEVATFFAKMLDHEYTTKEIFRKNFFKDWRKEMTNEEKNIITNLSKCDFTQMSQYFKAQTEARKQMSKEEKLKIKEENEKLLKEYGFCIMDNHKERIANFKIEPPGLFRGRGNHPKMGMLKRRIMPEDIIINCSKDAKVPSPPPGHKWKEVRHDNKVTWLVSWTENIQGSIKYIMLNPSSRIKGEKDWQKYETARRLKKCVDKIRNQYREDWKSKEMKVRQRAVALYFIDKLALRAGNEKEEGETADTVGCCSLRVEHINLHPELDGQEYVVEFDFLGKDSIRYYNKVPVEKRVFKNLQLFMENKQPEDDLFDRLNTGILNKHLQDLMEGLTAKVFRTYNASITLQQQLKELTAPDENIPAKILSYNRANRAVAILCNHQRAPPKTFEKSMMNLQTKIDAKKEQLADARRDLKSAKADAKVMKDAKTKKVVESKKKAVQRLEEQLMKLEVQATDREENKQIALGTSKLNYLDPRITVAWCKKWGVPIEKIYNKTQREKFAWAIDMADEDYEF
# Assay: Inhibition of topoisomerase 1 (unknown origin)-mediated pBR322 DNA relaxation at 50 uM after 30 mins by agarose gel electrophoresis
# Details: not given
# How it was run: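 Topo I relaxation of pBR322 with compound at 30 min, 37 °C, camptothecin positive control. Stopped with SDS/bromophenol blue/glycerol dye, run on 1% agarose in TAE for 1.5 h, Ged Red stained, UV visualized.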
row,inhibition,SMILES
1,inactive,O=C(O)CN1C(=O)/C(=C/c2nc3ccccc3n2Cc2ccc(C(F)(F)F)cc2)SC1=S
2,inactive,O=C(O)CN1C(=O)/C(=C/c2nc3ccccc3n2CC(=O)c2ccc(F)cc2)SC1=S
3,inactive,COc1ccc(C(=O)Cn2c(/C=C3\SC(=S)N(CC(=O)O)C3=O)nc3ccccc32)cc1
4,inactive,O=C(O)CN1C(=O)/C(=C/c2nc3ccccc3n2Cc2ccc(F)cc2F)SC1=S
5,inactive,O=C(O)CN1C(=O)/C(=C/c2nc3ccccc3n2Cc2ccccc2)SC1=S

# Test system: HL-60
# Assay: Cytotoxicity against human HL60 cells after 48 hrs by MTT assay
# Type: functional, cell-based
# Details: HL-60, 48 h
# How it was run: as §1
row,SMILES,IC50 [µM]
1,O=C(O)CN1C(=O)/C(=C/c2nc3ccccc3n2Cc2ccc(C(F)(F)F)cc2)SC1=S,3.56
2,O=C(O)CN1C(=O)/C(=C/c2nc3ccccc3n2CC(=O)c2ccc(F)cc2)SC1=S,3.96
3,COc1cc(Cn2c(/C=C3\SC(=S)N(CC(=O)O)C3=O)nc3ccccc32)cc(OC)c1,1.41
4,COc1ccc(C(=O)Cn2c(/C=C3\SC(=S)N(CC(=O)O)C3=O)nc3ccccc32)cc1,5.44
5,O=C(O)CN1C(=O)/C(=C/c2nc3ccccc3n2Cc2ccc(F)cc2F)SC1=S,6.52
6,O=C(O)CN1C(=O)/C(=C/c2nc3ccccc3n2Cc2ccccc2)SC1=S,0.96

# Test system: PC-3
# Assay: Cytotoxicity against human PC3 cells after 48 hrs by MTT assay
# Type: functional, cell-based
# Details: PC-3, 48 h
# How it was run: as §1
row,SMILES,IC50 [µM]
1,O=C(O)CN1C(=O)/C(=C/c2nc3ccccc3n2Cc2ccc(C(F)(F)F)cc2)SC1=S,22.9
2,O=C(O)CN1C(=O)/C(=C/c2nc3ccccc3n2CC(=O)c2ccc(F)cc2)SC1=S,9.87
3,COc1cc(Cn2c(/C=C3\SC(=S)N(CC(=O)O)C3=O)nc3ccccc32)cc(OC)c1,6.37
4,COc1ccc(C(=O)Cn2c(/C=C3\SC(=S)N(CC(=O)O)C3=O)nc3ccccc32)cc1,8.75
5,O=C(O)CN1C(=O)/C(=C/c2nc3ccccc3n2Cc2ccc(F)cc2F)SC1=S,21.7
6,O=C(O)CN1C(=O)/C(=C/c2nc3ccccc3n2Cc2ccccc2)SC1=S,10.8
